Experimental data taken from ChEMBL document CHEMBL4699633, “Total Syntheses of Prenylated Isoflavones from Erythrina sacleuxii and Their Antibacterial Activity: 5-Deoxy-3'-prenylbiochanin A and Erysubin F” (J Nat Prod, 2020).
Converted amounts (≈) assume the structure as drawn.

Legend:
Plasmodium falciparum [1] = experiment: Antiplasmodial activity against chloroquine-resistant Plasmodium falciparum W2 by [3H]-hypoxanthine incorporation assay; type: functional, organism-based
[2] = test system: Salmonella enterica subsp. enterica; experiment: Antibacterial activity against Salmonella enterica subsp.enterica NCTC 13349 assessed as reduction in microbial growth after 18 hrs by agar dilution method; type: functional
Procedure, shortened: (§1)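 Agar dilution on Mueller Hinton agar; compounds dissolved in DMSO, 2-fold serial dilutions in solvent added to agar (DMSO 1% v/v final). Inocula from overnight cultures, adjusted photometrically. Plates incubated aerobically at 37 °C for 18 h. Vancomycin or ampicillin as positive controls, DMSO-only plates as negative controls.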

Candida albicans = experiment: Antifungal activity against Candida albicans ATCC 90028 assessed as reduction in microbial growth after 48 hrs by agar dilution method; type: functional
Procedure, shortened: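 Agar dilution in yeast extract peptone dextrose (YPD) agar; compounds in DMSO, 2-fold serial dilutions added to medium (DMSO 1% v/v final). Inoculum from overnight culture, adjusted photometrically. Plates incubated at 30 °C for 48 h. Amphotericin B as positive control, DMSO-only plates as negative control.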

Escherichia coli = experiment: Antibacterial activity against Escherichia coli ATCC 25922 assessed as reduction in microbial growth after 18 hrs by agar dilution method; type: functional; procedure, shortened: as §1
Plasmodium falciparum [3] = experiment: Antiplasmodial activity against chloroquine-sensitive Plasmodium falciparum D6 by [3H]-hypoxanthine incorporation assay; type: functional, organism-based
Staphylococcus aureus [4] = experiment: Antibacterial activity against methicilin-resistant Staphylococcus aureus ATCC 43300 assessed as reduction in microbial growth after 18 hrs by agar dilution method; type: functional
Procedure, shortened: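 MRSA ATCC 43300 tested by standardized agar dilution. Compounds dissolved in DMSO and 2-fold serially diluted in solvent, then added to Mueller Hinton agar at 1% v/v DMSO final. Inoculum from overnight culture, photometrically adjusted. Plates incubated aerobically at 37 °C for 18 h. Vancomycin served as positive control. DMSO-only (1% v/v) plates served as negative control. Read-out was MIC.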

Listeria monocytogenes = experiment: Antibacterial activity against Listeria monocytogenes assessed as reduction in microbial growth measured every 5 mins for 24 hrs; type: functional
[5] = test system: Mycobacterium tuberculosis; experiment: Antimycobacterial activity against Mycobacterium tuberculosis; type: functional
Staphylococcus aureus [6] = experiment: Antibacterial activity against methicillin-resistant Staphylococcus aureus assessed as reduction in microbial growth after 24 hrs by two-fold serial dilution method; type: functional

For `COc1ccc(-c2coc3cc(O)ccc3c2=O)cc1CC=C(C)C`, the IC50 (Plasmodium falciparum [1]) was 20 µM, the MIC [2] was greater than 190 µM and the MIC (Candida albicans) was greater than 95.1 µM. The MIC (Escherichia coli) was greater than 95.1 µM, the IC50 (Plasmodium falciparum [3]) was 20 µM and the MIC (Staphylococcus aureus [4]) was greater than 155 µM.
`C[C@@H]1[C@H](O)[C@@H](C)/C=C/C=C/C=C/C=C/C=C/C=C/C=C/[C@H](O[C@@H]2O[C@H](C)[C@@H](O)[C@H](N)[C@@H]2O)C[C@@H]2O[C@](O)(C[C@@H](O)C[C@@H](O)[C@H](O)CC[C@@H](O)C[C@@H](O)CC(=O)O[C@H]1C)C[C@H](O)[C@H]2C(=O)O` [AMPHOTERICIN B] gave an MIC (Candida albicans) of 0.5 µM.
`CC(C)=CCc1cc(-c2coc3cc(O)cc(O)c3c2=O)ccc1O` [CORYLIN] showed an MIC (Listeria monocytogenes) of 59.1 µM.
`CC(C)=CCc1c(O)cc(O)c2c(=O)c(-c3ccc(O)cc3)coc12` gave an MIC (Listeria monocytogenes) greater than 148 µM.
For `CC1(C)S[C@@H]2[C@H](NC(=O)[C@H](N)c3ccccc3)C(=O)N2[C@H]1C(=O)O` [AMPICILLIN], the MIC [2] was 11.4 µM and the MIC (Escherichia coli) was 11.4 µM.
`CC(C)=CCc1c(O)cc2occ(-c3ccc(O)cc3)c(=O)c2c1O` [WIGHTEONE] was tested, and the MIC (Listeria monocytogenes) was 29.6 µM.
Compound `CC(C)=CCc1cc(-c2coc3c(CC=C(C)C)c(O)ccc3c2=O)ccc1O` [ERYSUBIN F] has an MIC [5] of 32 µM (≈ 12.5 µg/mL), an MIC (Staphylococcus aureus [6]) of 256 µM and an MIC [2] greater than 82 µM. The MIC (Candida albicans) was greater than 82 µM, the MIC (Escherichia coli) was greater than 82 µM and the MIC (Staphylococcus aureus [4]) was 15.4 µM.
`CN[C@H](CC(C)C)C(=O)N[C@H]1C(=O)N[C@@H](CC(N)=O)C(=O)N[C@H]2C(=O)N[C@H]3C(=O)N[C@H](C(=O)N[C@H](C(=O)O)c4cc(O)cc(O)c4-c4cc3ccc4O)[C@H](O)c3ccc(c(Cl)c3)Oc3cc2cc(c3O[C@@H]2O[C@H](CO)[C@@H](O)[C@H](O)[C@H]2O[C@H]2C[C@](C)(N)[C@H](O)[C@H](C)O2)Oc2ccc(cc2Cl)[C@H]1O` [VANCOMYCIN] was tested, and the MIC (Staphylococcus aureus [4]) was 0.5 µM.
`CC(C)=CCc1cc(-c2cc(=O)c3ccc(O)c(CC=C(C)C)c3o2)ccc1O` showed an MIC [2] greater than 82 µM, an MIC (Candida albicans) greater than 82 µM and an MIC (Escherichia coli) greater than 82 µM. The MIC (Staphylococcus aureus [4]) was 20.5 µM.
